Test results taken from ChEMBL document CHEMBL3286267, “Discovery of MK-4409, a Novel Oxazole FAAH Inhibitor for the Treatment of Inflammatory and Neuropathic Pain” (ACS Med Chem Lett, 2014).
pEC50, pIC50, pKi: −log10 of the molar value. Calls of active or inactive are those of the source. The calls are words filed in the database; no cut-off is given here.

What was measured:
Rattus norvegicus [1] = assay: Analgesic activity in Sprague-Dawley rat complete Freund's adjuvant-induced inflammatory pain model assessed as reversal of mechanical allodynia at 30 mg/kg, po single dose measured after 1 hr; type: functional
Outline: (§1)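 Inflammatory pain induced in rats by intraplantar injection of complete Freund's adjuvant into the hind paw. Mechanical allodynia was assessed at 1 and 3 h after a single oral dose. For each rat, percent reversal = (postdose – predose)/(preinjury – predose), averaged over n = 6.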

[2] = Clearance in rat at 1 mg/kg, iv and 2 mg/kg, po; type: ADME, organism-based; settings: in vivo
Outline: (§2)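 Rat PK given 1 mg/kg iv in DMSO/PEG400/H2O 20/60/20 and 2 mg/kg po in either Imwitor/Tween 1/1 or PEG400/Tween80/H2O 40/10/50. Half-life, clearance, volume of distribution, dose-normalized AUC (AUCN) and oral bioavailability were derived.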

[3] = Volume of distribution at steady state in rat at 1 mg/kg, iv and 2 mg/kg, po; type: ADME, organism-based; settings: in vivo, read-out: Vdss; outline: as §2
Rattus norvegicus [4] = assay: Toxicity in Harlan rat assessed as motor impairment at 3 mg/kg, po by rotarod test; type: organism-based; parameters: dose 3 mg/kg, route oral; settings: in vivo
Rattus norvegicus [5] = assay: Analgesic activity in Sprague-Dawley rat complete Freund's adjuvant-induced inflammatory pain model assessed as reversal of mechanical allodynia at 30 mg/kg, po single dose measured after 3 hrs; type: functional; outline: as §1
[6] = Fraction unbound in rhesus monkey plasma; type: ADME, cell-free, Macaca mulatta
[7] = Half life in rat at 1 mg/kg, iv and 2 mg/kg, po; type: ADME, organism-based; settings: in vivo; outline: as §2
[8] = Plasma concentration in Sprague-Dawley rat at 30 mg/kg/day, po measured after 3 hrs on day 5; type: ADME, organism-based; parameters: route oral
Outline: (§3)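 Chronic paradigm in the CFA inflammatory pain model in rats (intraplantar complete Freund's adjuvant in the hind paw). Daily oral dosing continued for up to 10 days, with a pan CB agonist run for comparison. Allodynia was followed over the days. Plasma exposures were sampled at 3 and 24 h after dosing at 30 mg/kg.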

[9] = Plasma concentration in Sprague-Dawley rat at 30 mg/kg/day, po measured after 24 hrs on day 8; type: ADME, organism-based; parameters: route oral; outline: as §3
Rattus norvegicus [10] = assay: Analgesic activity in Sprague-Dawley rat complete Freund's adjuvant-induced inflammatory pain model assessed as reversal of mechanical allodynia at 10 mg/kg, po single dose measured after 3 hrs; type: functional; outline: as §1
[11] = Bioavailability in rat at 1 mg/kg, iv and 2 mg/kg, po; type: ADME, organism-based; settings: in vivo; outline: as §2
Rattus norvegicus [12] = assay: Analgesic activity in Sprague-Dawley rat complete Freund's adjuvant-induced inflammatory pain model assessed as reversal of mechanical allodynia at 30 mg/kg/day, po measured up to 10 days; type: functional, organism-based; outline: as §3
[13] = molecular target: Voltage-gated inwardly rectifying potassium channel KCNH2 (Homo sapiens, UniProt Q12809); assay: Displacement of [35S]MK-499 from human ERG
Outline: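 hERG K+ channel binding assay measuring displacement of the radiolabelled channel blocker [35S]MK-499. Values are averages of at least three duplicates.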

[14] = Fraction unbound in human plasma; type: ADME, cell-free
[15] = Fraction unbound in rat plasma; type: ADME, cell-free
[16] = Plasma concentration in Sprague-Dawley rat at 30 mg/kg/day, po measured after 24 hrs on day 3; type: ADME, organism-based; parameters: route oral; outline: as §3
[17] = Plasma concentration in Sprague-Dawley rat at 30 mg/kg/day, po measured after 3 hrs on day 8; type: ADME, organism-based; parameters: route oral; outline: as §3
[18] = Plasma concentration in Sprague-Dawley rat at 30 mg/kg/day, po measured after 24 hrs on day 5; type: ADME, organism-based; parameters: route oral; outline: as §3
[19] = Plasma concentration in Sprague-Dawley rat at 30 mg/kg/day, po measured after 3 hrs on day 10; type: ADME, organism-based; parameters: route oral; outline: as §3
[20] = Plasma concentration in Sprague-Dawley rat at 30 mg/kg/day, po measured after 3 hrs on day 9; type: ADME, organism-based; parameters: route oral; outline: as §3
[21] = Inhibition of human vesicular monoamine transporter
Outline: (§4)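 In vitro assays, with values reported as the average of at least three duplicates.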

Rattus norvegicus [22] = assay: Antiallodynic activity in Harlan rat spinal nerve ligation model of neuropathic pain assessed as reversal of allodynia at 3 mg/kg, po; type: functional
[23] = Plasma concentration in Sprague-Dawley rat at 30 mg/kg/day, po measured after 3 hrs on day 2; type: ADME, organism-based; parameters: route oral; outline: as §3
Rattus norvegicus [24] = assay: Dose normalized AUC in rat at 1 mg/kg, iv and 2 mg/kg, po; type: ADME, organism-based; settings: in vivo; outline: as §2
[25] = Plasma concentration in Sprague-Dawley rat at 30 mg/kg/day, po measured after 3 hrs on day 1; type: ADME, organism-based; parameters: route oral; outline: as §3
[26] = Plasma concentration in Sprague-Dawley rat at 30 mg/kg/day, po measured after 24 hrs on day 2; type: ADME, organism-based; parameters: route oral; outline: as §3
[27] = Plasma concentration in Sprague-Dawley rat at 30 mg/kg/day, po measured after 24 hrs on day 9; type: ADME, organism-based; parameters: route oral; outline: as §3
[28] = molecular target: T1, Fatty-acid amide hydrolase 1 (Homo sapiens, UniProt O00519); assay: Inhibition of human FAAH lysate using AMCAA as substrate by fluorescence assay; outline: as §4
T1 sequence (O00519 whole entry): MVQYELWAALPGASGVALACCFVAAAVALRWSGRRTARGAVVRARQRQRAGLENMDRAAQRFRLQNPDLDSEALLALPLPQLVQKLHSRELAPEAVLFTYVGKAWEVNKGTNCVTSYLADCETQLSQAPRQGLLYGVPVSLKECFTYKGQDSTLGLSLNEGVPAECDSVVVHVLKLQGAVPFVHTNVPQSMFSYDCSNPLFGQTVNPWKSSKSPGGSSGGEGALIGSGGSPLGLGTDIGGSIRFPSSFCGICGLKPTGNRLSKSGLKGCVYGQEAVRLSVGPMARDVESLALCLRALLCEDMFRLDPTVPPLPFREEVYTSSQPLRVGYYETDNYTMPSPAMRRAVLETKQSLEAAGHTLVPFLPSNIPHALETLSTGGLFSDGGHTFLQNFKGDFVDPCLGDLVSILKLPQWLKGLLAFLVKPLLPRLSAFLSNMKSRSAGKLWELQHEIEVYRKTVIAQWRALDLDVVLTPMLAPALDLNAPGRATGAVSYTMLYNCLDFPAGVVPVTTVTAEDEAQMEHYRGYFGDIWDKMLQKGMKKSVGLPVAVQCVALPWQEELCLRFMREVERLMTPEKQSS

Rattus norvegicus [29] = assay: Analgesic activity in Sprague-Dawley rat complete Freund's adjuvant-induced inflammatory pain model assessed as reversal of mechanical allodynia at 10 mg/kg, po single dose measured after 1 hr; type: functional; outline: as §1
[30] = Fraction unbound in dog plasma; type: ADME, cell-free, Canis lupus familiaris
[31] = Plasma concentration in Sprague-Dawley rat at 30 mg/kg/day, po measured after 3 hrs on day 3; type: ADME, organism-based; parameters: route oral; outline: as §3
[32] = Plasma concentration in Sprague-Dawley rat at 30 mg/kg/day, po measured after 24 hrs on day 10; type: ADME, organism-based; parameters: route oral; outline: as §3
[33] = molecular target: T2, Fatty-acid amide hydrolase 1 (Rattus norvegicus, UniProt P97612); assay: Inhibition of rat FAAH lysate using AMCAA as substrate by fluorescence assay; outline: as §4
T2 sequence (P97612 whole entry): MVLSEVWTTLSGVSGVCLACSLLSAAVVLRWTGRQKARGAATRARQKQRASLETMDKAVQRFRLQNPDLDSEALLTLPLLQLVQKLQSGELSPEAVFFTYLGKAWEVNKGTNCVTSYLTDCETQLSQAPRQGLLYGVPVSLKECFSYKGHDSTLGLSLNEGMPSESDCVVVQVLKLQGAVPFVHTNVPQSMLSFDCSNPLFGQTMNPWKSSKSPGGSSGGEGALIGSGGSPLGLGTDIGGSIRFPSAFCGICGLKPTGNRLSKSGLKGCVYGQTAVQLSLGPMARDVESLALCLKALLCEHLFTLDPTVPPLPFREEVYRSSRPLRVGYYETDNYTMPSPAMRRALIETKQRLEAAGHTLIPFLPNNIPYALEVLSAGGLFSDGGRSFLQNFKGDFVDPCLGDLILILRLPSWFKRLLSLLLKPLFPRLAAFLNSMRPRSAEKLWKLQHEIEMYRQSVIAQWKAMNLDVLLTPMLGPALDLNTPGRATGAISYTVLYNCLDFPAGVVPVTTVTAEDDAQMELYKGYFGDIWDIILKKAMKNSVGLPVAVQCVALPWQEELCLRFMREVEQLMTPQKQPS

Rattus norvegicus [34] = assay: Dose normalized AUC in rat at 1 mg/kg, iv and 1 to 2 mg/kg, po; type: ADME, organism-based; settings: in vivo; outline: as §2
[35] = Half life in rat at 1 mg/kg, iv and 1 to 2 mg/kg, po; type: ADME, organism-based; settings: in vivo; outline: as §2
[36] = Volume of distribution at steady state in rat at 1 mg/kg, iv and 1 to 2 mg/kg, po; type: ADME, organism-based; settings: in vivo, read-out: Vdss; outline: as §2
[37] = Clearance in rat at 1 mg/kg, iv and 1 to 2 mg/kg, po; type: ADME, organism-based; settings: in vivo; outline: as §2
[38] = Bioavailability in rat at 1 mg/kg, iv and 1 to 2 mg/kg, po; type: ADME, organism-based; settings: in vivo; outline: as §2
Rattus norvegicus [39] = assay: Analgesic activity in Sprague-Dawley rat complete Freund's adjuvant-induced inflammatory pain model assessed as reversal of mechanical allodynia at 2 mg/kg/day, ip measured up to 5 days; type: functional, organism-based
Outline: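 Inflammatory pain induced in rats by intraplantar injection of complete Freund's adjuvant into the hind paws. Mechanical allodynia was followed under a chronic repeated-dosing paradigm across several days to check for loss of antinociception (tachyphylaxis).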

Rattus norvegicus [40] = assay: Antiallodynic activity in Harlan rat spinal nerve ligation model of neuropathic pain assessed as reversal of allodynia at 21 mg/kg, po; type: functional, organism-based; parameters: dose 21 mg/kg
Outline: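 Rat spinal nerve ligation model of neuropathic pain, scored as percent reversal of allodynia after dosing. A rota-rod test run alongside served as a counterscreen for motor impairment.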

Sequence of Voltage-gated inwardly rectifying potassium channel KCNH2 (Q12809 whole entry): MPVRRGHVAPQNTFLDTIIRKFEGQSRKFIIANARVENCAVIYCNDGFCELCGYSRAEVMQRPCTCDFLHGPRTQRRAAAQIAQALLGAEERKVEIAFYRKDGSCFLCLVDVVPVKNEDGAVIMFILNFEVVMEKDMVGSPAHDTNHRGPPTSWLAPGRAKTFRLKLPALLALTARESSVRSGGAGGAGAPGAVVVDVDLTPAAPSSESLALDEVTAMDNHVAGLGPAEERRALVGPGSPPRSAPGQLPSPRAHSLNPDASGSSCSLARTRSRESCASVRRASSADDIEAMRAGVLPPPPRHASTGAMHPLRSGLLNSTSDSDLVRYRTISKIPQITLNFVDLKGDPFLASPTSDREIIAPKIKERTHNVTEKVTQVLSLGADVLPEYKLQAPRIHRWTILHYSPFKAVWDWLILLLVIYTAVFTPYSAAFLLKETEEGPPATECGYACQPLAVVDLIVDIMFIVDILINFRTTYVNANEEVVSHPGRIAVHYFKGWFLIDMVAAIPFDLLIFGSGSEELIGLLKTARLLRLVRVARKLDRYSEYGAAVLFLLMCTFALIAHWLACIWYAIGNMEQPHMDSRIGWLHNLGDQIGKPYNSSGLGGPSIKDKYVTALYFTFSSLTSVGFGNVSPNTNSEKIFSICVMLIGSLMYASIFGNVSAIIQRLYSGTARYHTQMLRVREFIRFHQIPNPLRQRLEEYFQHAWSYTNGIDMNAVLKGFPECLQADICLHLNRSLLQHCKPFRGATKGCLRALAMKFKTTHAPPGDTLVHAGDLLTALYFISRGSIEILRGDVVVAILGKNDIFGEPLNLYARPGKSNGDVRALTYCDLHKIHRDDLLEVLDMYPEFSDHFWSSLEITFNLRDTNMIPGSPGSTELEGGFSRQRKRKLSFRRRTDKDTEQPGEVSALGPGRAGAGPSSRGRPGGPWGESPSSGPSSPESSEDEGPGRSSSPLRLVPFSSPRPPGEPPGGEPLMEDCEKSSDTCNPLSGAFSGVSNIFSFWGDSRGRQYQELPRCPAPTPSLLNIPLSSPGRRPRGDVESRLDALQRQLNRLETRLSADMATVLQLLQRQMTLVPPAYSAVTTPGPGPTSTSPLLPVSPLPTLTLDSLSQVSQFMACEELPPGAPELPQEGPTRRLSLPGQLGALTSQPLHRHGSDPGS

## CC(C)(O)c1ccc(-c2nc(-c3ccc(F)cc3)oc2Sc2ccc(Cl)cn2)cn1
Rattus norvegicus [1]
  Activity: 70%
[2]
  clearance: 20 mL/min/kg
[3]
  Vd: 6.2 L/kg
Rattus norvegicus [4]
  Activity: Non-toxic
Rattus norvegicus [5]
  Activity: 71%
[6]
  fraction unbound: 0.008
[7]
  half-life: 4.3 h
[8]
  concentration at 3 h: 13.2 µM
[9]
  concentration at 24 h: 7.3 µM
Rattus norvegicus [10]
  Activity: 51%
[11]
  bioavailability: 120%
Rattus norvegicus [12]
  Activity: Active
[13]
  pKi: 5.90
[14]
  fraction unbound: 0.016
[15]
  fraction unbound: 0.029
[16]
  concentration at 24 h: 4.1 µM
[17]
  concentration at 3 h: 12.2 µM
[18]
  concentration at 24 h: 6.5 µM
[19]
  concentration at 3 h: 14.2 µM
[20]
  concentration at 3 h: 13.7 µM
[21]
  pEC50: < 4.70
Rattus norvegicus [22]
  inhibition in vivo at 3 mg/kg: 50%
[23]
  concentration at 3 h: 8 µM
Rattus norvegicus [24]
  AUC/dose: 2.2 µM·kg·h/mg
[25]
  concentration at 3 h: 5.4 µM
[26]
  concentration at 24 h: 2.1 µM
[27]
  concentration at 24 h: 8.3 µM
[28]
  pIC50: 7.96
Rattus norvegicus [29]
  Activity: 49%
[30]
  fraction unbound: 0.012
[31]
  concentration at 3 h: 11.9 µM
[32]
  concentration at 24 h: 7.9 µM
[33]
  pIC50: 7.96

## CS(=O)(=O)c1ccc(-c2nc(-c3ccc(F)cc3)oc2Sc2ccc(Cl)cn2)cc1
Rattus norvegicus [10]
  Activity: 44%
[13]
  pKi: 5.60
[21]
  pEC50: 4.85
Rattus norvegicus [29]
  Activity: 46%
[33]
  pIC50: 7.68

## CC(C)(O)c1cnc(-c2nn(-c3ccc(F)cc3)cc2Sc2ccc(Cl)cc2)cn1
Rattus norvegicus [1]
  Activity: 58%
Rattus norvegicus [34]
  AUC/dose: 1.07 µM·kg·h/mg
[35]
  half-life: 4.9 h
Rattus norvegicus [5]
  Activity: 40%
Rattus norvegicus [10]
  Activity: 38%
[36]
  Vd: 15.8 L/kg
[13]
  pKi: 6.13
[21]
  pEC50: 5.94
[37]
  clearance: 33.8 mL/min/kg
[38]
  bioavailability: 96%
[28]
  pIC50: 7.49
Rattus norvegicus [29]
  Activity: 42%
[33]
  pIC50: 8.00

## Cc1c(C(=O)c2cccc3ccccc23)c2cccc3c2n1[C@H](CN1CCOCC1)CO3
Rattus norvegicus [39]
  Activity: inactive

## NC(=O)c1cccc(-c2cccc(OC(=O)NC3CCCCC3)c2)c1
Rattus norvegicus [40]
  Activity: Active
